This sample holds only a part of the variants without activity.
B1: tRNA (parent)
chain: GUUCCGUUGGCGUAAUGGUAACGCGUCUCCCUCCUAAGGAGAAGACUGCGGGUUCGAGUCCCGUACGGAACG

Variants of: B1
Test: yeast fitness relative to wild type (ratio to wild type); higher = fitter; tRNA-Arg(CCU), competitive growth, 37 C, YPD
Summary of the method: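 Changes in genotype frequencies gave Darwinian fitness relative to wild type. Frequencies were read by 100-nucleotide paired-end sequencing of gene amplicons before and after pooled Saccharomyces cerevisiae strains, carrying tRNA-Arg(CCU) gene variants at the native locus, were competed in YPD at 37°C for 24 hours in six replicates. A genotype was kept only with ≥ 100 starting reads, and estimates < 0.5 were set to 0.5.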

| Variant | yeast fitness |
| --- | --- |
| A42U G63A | 0.868 |
| A42U G63U | 0.701 |
| A45G C46G U54G A70C | ≤ 0.5 |
| A43G C46G G56C | ≤ 0.5 |
| A43U U64C | 1.02 |
| A45C A57U C60U A65C | ≤ 0.5 |
| A45G G67C | 0.872 |
| A45G G67A | 0.961 |
| A43C G68C | 0.72 |
| A43G G63U U64A | 0.567 |
| A43G A45G C55U | ≤ 0.5 |
| A45G G58A U64A | 0.71 |
| A45C C49U G56A | 0.856 |
| A43U C61U | 0.969 |
| A43U C61G | 0.716 |
| A45C U47C C49U | 0.806 |
| A43G A70G | 0.977 |
| A43G A70U | 1.01 |
| A43G A70C | 1.02 |
| G44A C49G | 0.714 |
| A43G U53C | 0.84 |
| A45U A57U U59G U64G | ≤ 0.5 |
| A43G U47A C49A | 0.531 |
| A45G C61G A65C A70U | ≤ 0.5 |

| Variant | yeast fitness |
| --- | --- |
| G44C G50C A70C | 0.573 |
| A43U C60G C61U | ≤ 0.5 |
| A43G C55U | 0.711 |
| A43G C55A | 0.599 |
| G44C A57U | 0.554 |
| A43C C55G | 0.641 |
| A43C C55U | 0.721 |
| A43C C55A | 0.588 |
| A43U A69U | 0.904 |
| A45G A65G | 1.04 |
| A43U G48A C61G | ≤ 0.5 |
| A45U C46U U53C | 0.574 |
| A45C G67A | 0.814 |
| A43U G52C | 0.6 |
| A43U G52A | 0.663 |
| A43G G48C C55G | 0.597 |
| G44A A65U | 0.816 |
| G44A A65C | 1.05 |
| G44C G58C C66U | 0.653 |
| G44C C60G A65G | 0.617 |
| G44A C46U C62U | 0.723 |
| A43G C49U | 0.9 |
| A45C G50A A65U | 0.643 |
| A45G C46G | 0.87 |

| Variant | yeast fitness |
| --- | --- |
| G44C U54C U64A G68A | ≤ 0.5 |
| A43U A45G | 0.852 |
| A43G C55U C66G | 0.626 |
| G44C A45G G67A | 0.695 |
| A45G C55U C61G A69C | ≤ 0.5 |
| A45C C46G G68A | 0.678 |
| A42U U54A G58C | 0.599 |
| A43G C60U C62U A70C | ≤ 0.5 |
| G44A G51C | 0.572 |
| A45C C46A C62A | 0.603 |
| A43U U47G U53G A69U | ≤ 0.5 |
| A43U A57C | 0.726 |
| A43U A57C G58A | ≤ 0.5 |
| A43G G51C U54A A57C | ≤ 0.5 |
| A43G U54C | 0.905 |
| A43G A45U G63A | 0.613 |
| A43C G52A | 0.887 |
| A43C C62A G63A C66G A69G | ≤ 0.5 |
| A45G C61A A65U | ≤ 0.5 |
| A43G U59C A70C | 0.658 |
| A43C G52A A70U | ≤ 0.5 |
| A43G G58C C62U | 0.537 |
| G44A A45C C49U C61G | ≤ 0.5 |
| G44C C61A | 0.583 |

| Variant | yeast fitness |
| --- | --- |
| A43U G63A | 0.895 |
| G44A G56A U59A | 0.575 |
| G44A U64G | 0.694 |
| A43C G48A A57C G68U | 0.701 |
| G44A U54C | 0.723 |
| A43U U53A | 0.666 |
| A43U U53C | 0.854 |
| A45C C61U | 0.992 |
| A45C C61A | 0.797 |
| A42U G67C | 0.69 |
| A43U G50A A57G | ≤ 0.5 |
| A43U A45G C55G | ≤ 0.5 |
| G44A C66G | 0.641 |
| A43C A45U C49G C61U | ≤ 0.5 |
| A45G A69U | 1.01 |
| A45G A69C | 0.912 |
| A45C G63A | 0.85 |
| A43G G51C | 0.56 |
| A43C A70C | 0.897 |
| A45G C49U A69U | 1.04 |
| G44C G50C U54G C61G | 0.568 |
| A43C C46A G67A | 0.538 |
| A43G G48C | 0.829 |
| A45G C49U C55G C61G | 0.732 |

| Variant | yeast fitness |
| --- | --- |
| A43U G48C C60A U64A | ≤ 0.5 |
| A42U G51C | 0.567 |
| G44A A57U | 0.635 |
| A43U U47A | 0.799 |
| A43U C49G C61U | ≤ 0.5 |
| A43C C49G | 0.639 |
| A43C C49A | 0.631 |
| A45G U47C | 1.01 |
| A43G U47A C55A | ≤ 0.5 |
| A42U G52A C62U | 0.754 |
| G44A A57G G58A | 0.695 |
| G44C U54C C66U | 0.601 |
| A45G U54C | 0.774 |
| A43C A65U | 0.753 |
| A43C A65G | 0.95 |
| G44A C55U G63A | ≤ 0.5 |
| G44A C55G | 0.558 |
| A45G G58A C60U | 0.584 |
| A45G C49A | 0.609 |
| G44A A69U | 1.06 |
| A43G G58A A65C C66U | ≤ 0.5 |
| A45G C49G A65U | 0.56 |
| A43U G48A | 1.01 |
| A43U G48U | 0.77 |

| Variant | yeast fitness |
| --- | --- |
| A42U U59C U64A | ≤ 0.5 |
| A45G G48C G56A | 0.968 |
| A43G U53G C55A G56C A57G G58A U59G C60U A65C | ≤ 0.5 |
| A45G A65G A70C | 0.666 |
| A45C U53C | 0.823 |
| A45C U53A | 0.727 |
| A42U G50C U53A | ≤ 0.5 |
| A43C A45G | 1.02 |
| A43C A45U | 0.973 |
| A43U C60G C66U | 0.534 |
| A45C U47A C66U | 0.595 |
| A45G G68C | 0.695 |
| G44C C61A C66U | 0.824 |
| A45C G48A | 0.828 |
| A43C U59C | 0.828 |
| A42U G68A | 0.927 |
| A45U C49U U64A | 0.571 |
| A43C C62U A65U | 0.591 |
| A45C C60A | 0.62 |
| A45C U64G | 0.654 |
| A43U C46G U54A G63A | 0.726 |
| A45C U64C A65C | 0.965 |
| A45G C55A G56A G67A | ≤ 0.5 |
| A43C G52C C55U A69C | ≤ 0.5 |

| Variant | yeast fitness |
| --- | --- |
| A43C A57C A69U | ≤ 0.5 |
| A45G C60G | 0.821 |
| A45G C60U | 0.743 |
| A45C A57C G58C | 0.602 |
| A43G C55U C61U | 0.543 |
| A43U G56A A70U | 0.948 |
| A43G A57C A65U | 0.511 |
| G44C C60A C66U | ≤ 0.5 |
| G44C G52A | 0.833 |
| A43C A45G G48A G58A A65U | ≤ 0.5 |
| A43U G48A C62A C66G | 0.533 |
| G44A C55U A69C | 0.585 |
| G44C A65G A70C | 0.682 |
| A43U G48A U64C | 0.751 |
| A43G A65C | 0.79 |
| G44C G63C | 0.623 |
| A43U G67C | 0.778 |
| A43U G67A | 0.79 |
| A43U G67U | 0.87 |
| A45C C49G G58C | ≤ 0.5 |
| G44C C60G | 0.59 |
| A45C C60A C66U | ≤ 0.5 |
| A45C A69U | 0.959 |

Reference: the RNAGym collection of RNA variant scans (doi:10.1126/science.aae0568)
